Data set [1] can be described thus: Binding affinity to recombinant Cryptococcus neoformans var. grubii H99 major aspartyl peptidase 1 assessed as inhibition constant.
Data set [2] deals with Cryptococcus neoformans. Put plainly: Antifungal activity against Cryptococcus neoformans var. grubii H99 expressing major aspartyl peptidase 1 assessed as growth inhibition measured after 48 hrs. As to conditions: dose 0.1-50 µM. It is filed as functional, organism-based. Put shortly:
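C. neoformans H99 grown in YNB with 2% glucose; overnight cultures diluted to OD600 0.1 with 0.1, 1.0, 10 or 50 μM compound or 0.5% DMSO vehicle. Incubated at 30 °C on a tube rotator; terminal saturation density read as OD600 after 48 h. Triplicate cultures, mean ± standard deviation.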

For the next data set, the target named is Cathepsin D (Homo sapiens, UniProt P07339). Put plainly: Inhibition of human cathepsin D assessed as inhibition constant using ACC-GKPILFFRILK-(DNP)-(dR)-NH2 as substrate by spectrophotometric analysis.
Chain of Cathepsin D (P07339 65-162 limits assumed): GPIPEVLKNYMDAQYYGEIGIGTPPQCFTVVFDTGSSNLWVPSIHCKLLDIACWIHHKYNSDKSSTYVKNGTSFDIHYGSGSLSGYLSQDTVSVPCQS
Chain of Cathepsin D (P07339 169-412 limits assumed): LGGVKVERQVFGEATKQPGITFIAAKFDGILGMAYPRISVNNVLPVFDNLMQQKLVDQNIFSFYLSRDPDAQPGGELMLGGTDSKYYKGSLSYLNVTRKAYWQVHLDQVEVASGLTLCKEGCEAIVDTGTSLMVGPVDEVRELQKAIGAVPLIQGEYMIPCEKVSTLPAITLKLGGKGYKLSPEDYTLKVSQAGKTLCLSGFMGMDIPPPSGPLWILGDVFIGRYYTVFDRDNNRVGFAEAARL
The nature of data set [3]: Inhibition of porcine pepsin assessed as inhibition constant using BSA-bromophenol blue as substrate by spectrophotometric analysis. More on the design: species or system Sus scrofa.
A further data set has as its system CCRF-CEM. Put plainly: Cytotoxicity against human CCRF-CEM cells assessed as cell viability by celltiter-glo luminescent cell viability assay. It counts as cell-based. On the technique in general: In ATP-based viability assays light output follows the ATP content of the culture.
The target in the next data set is T1, Renin (Homo sapiens, UniProt P00797).
T1 sequence (P00797 whole entry): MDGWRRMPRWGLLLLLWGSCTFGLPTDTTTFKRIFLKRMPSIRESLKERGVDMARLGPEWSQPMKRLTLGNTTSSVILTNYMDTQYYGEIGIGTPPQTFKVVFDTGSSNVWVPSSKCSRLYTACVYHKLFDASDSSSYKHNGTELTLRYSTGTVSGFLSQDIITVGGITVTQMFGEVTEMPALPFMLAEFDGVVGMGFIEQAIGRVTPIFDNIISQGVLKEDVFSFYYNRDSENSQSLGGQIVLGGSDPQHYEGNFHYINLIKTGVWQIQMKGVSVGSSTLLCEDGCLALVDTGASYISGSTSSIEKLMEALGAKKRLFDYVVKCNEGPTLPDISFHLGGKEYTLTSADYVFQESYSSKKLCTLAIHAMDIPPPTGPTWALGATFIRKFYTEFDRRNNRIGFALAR
Put plainly: Inhibition of human renin assessed as inhibition constant using H-R-E(EDANS)-1HPFHLVIHT-K(DABCYL)-R-OH as susbtrate by spectrophotometric analysis.

Data set [4] concerns the target Human immunodeficiency virus type 1 protease (Human immunodeficiency virus 1, UniProt Q72874). As to the kind of experiment: Inhibition of wild type HIV-1 protease assessed as initial inhibition constant by spectrophotometric analysis.
A further data set concerns the target T2, Cathepsin E (Homo sapiens, UniProt P14091).
T2 sequence (P14091 whole entry): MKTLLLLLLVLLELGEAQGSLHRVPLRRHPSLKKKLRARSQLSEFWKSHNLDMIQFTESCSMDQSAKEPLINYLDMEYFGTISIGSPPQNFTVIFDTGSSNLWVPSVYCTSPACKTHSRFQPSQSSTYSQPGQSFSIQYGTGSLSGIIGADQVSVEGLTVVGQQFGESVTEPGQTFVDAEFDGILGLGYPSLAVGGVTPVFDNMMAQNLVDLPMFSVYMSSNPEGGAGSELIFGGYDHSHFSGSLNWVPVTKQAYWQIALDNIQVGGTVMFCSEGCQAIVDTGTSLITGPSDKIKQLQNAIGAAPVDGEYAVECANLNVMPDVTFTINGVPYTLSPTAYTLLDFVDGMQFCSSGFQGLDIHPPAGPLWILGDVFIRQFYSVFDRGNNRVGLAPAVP
Put plainly: Inhibition of human cathepsin E assessed as inhibition constant using ACC-GKPILFFRILK-(DNP)-(dR)-NH2 as substrate by spectrophotometric analysis.

Another data set relates to MCF7. As to the kind of experiment: Cytotoxicity against human MCF7 cells assessed as cell viability by celltiter-glo luminescent cell viability assay. It is filed as functional.
The next data set relates to HeLa. As to the kind of experiment: Cytotoxicity against human HeLa cells assessed as cell viability by celltiter-glo luminescent cell viability assay. It counts as functional.
For the next data set, the system named is HepG2. Put plainly: Cytotoxicity against human HepG2 cells assessed as cell viability by celltiter-glo luminescent cell viability assay. It counts as functional.
For the next data set, the system named is HL-60. As to the kind of experiment: Cytotoxicity against human HL-60 cells assessed as cell viability by celltiter-glo luminescent cell viability assay. It counts as functional.
In data set [5] the test system is Cryptococcus neoformans. Put plainly: Antifungal activity against may1delta Cryptococcus neoformans var. grubii H99 assessed as reduction of density in logarithmic phase at 50 uM measured upto 48 hrs. It counts as functional, organism-based. As to conditions: time hrs <=48. The gist of the method: (§1)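 Logarithmically growing may1Δ (and H99) yeast pelleted and resuspended to OD600 0.1 in unbuffered YNB or YNB with 50 mM MES pH 6.5. Treated with 50 μM compound or 0.5% DMSO vehicle at 30 °C on a tube rotator. OD600 read every 2 h for 12 h, then at 24 and 48 h. Triplicate cultures, mean ± standard deviation.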

Data set [6] deals with Cryptococcus neoformans. Put plainly: Antifungal activity against may1delta Cryptococcus neoformans var. grubii H99 assessed as reduction of density in stationary phase at 50 uM measured upto 48 hrs. It is filed as functional, organism-based. As to conditions: time hrs <=48. Put shortly: as §1

Activity calls are given as the source filed them. No cut-off for these calls is given here.

For `Cc1nc(COc2ccc(C[C@H](NC(=O)O[C@H]3CO[C@H]4OCC[C@H]43)[C@H](O)CN(CC(C)C)S(=O)(=O)c3ccc4c(c3)OCO4)cc2)cs1` [BRECANAVIR], in [1], the inhibition constant Ki (as a rule, the equilibrium dissociation constant of an inhibitor or competing ligand from its target) is 350 nM.
On the same count and under the same terms, then `CC(C)C[C@H](NC(=O)[C@H](CCC(=O)O)NC(=O)C[C@H](O)[C@H](Cc1ccccc1)NC(=O)OCc1ccccc1)C(N)=O`, with 160 nM; and `CC[C@H](NC(=O)[C@H](CCC(N)=O)NC(=O)C[C@H](O)[C@H](Cc1ccccc1)NC(=O)OCc1ccccc1)C(N)=O`, with 1200 nM; and `NC(=O)[C@H](Cc1c[nH]c2ccccc12)NC(=O)[C@H](CCC(=O)O)NC(=O)C[C@H](O)[C@H](Cc1ccccc1)NC(=O)OCc1ccccc1`, with 340 nM.
Take `NC(=O)[C@H](Cc1ccccc1)NC(=O)[C@H](CCC(=O)O)NC(=O)C[C@H](O)[C@H](Cc1ccccc1)NC(=O)OCc1ccccc1`: in data set [1], the inhibition constant Ki was 390 nM.
With `NC(=O)CC[C@H](NC(=O)C[C@H](O)[C@H](Cc1ccccc1)NC(=O)OCc1ccccc1)C(=O)N[C@@H](CC1CCCCC1)C(N)=O`, the Ki in [1] came to 400 nM.
`C[C@@H](O)[C@H](NC(=O)[C@H](CCC(N)=O)NC(=O)C[C@H](O)[C@H](Cc1ccccc1)NC(=O)OCc1ccccc1)C(N)=O`: in [1], the inhibitory constant (Ki) was found to be 1300 nM.
Take `CC(C)[C@H](NC(=O)[C@H](CCC(N)=O)NC(=O)C[C@H](O)[C@H](Cc1ccccc1)NC(=O)OCc1ccccc1)C(N)=O`: in data set [1], the Ki came to 120 nM.
As for `C[C@@H](O)[C@H](NC(=O)[C@H](CCC(=O)O)NC(=O)C[C@H](O)[C@H](Cc1ccccc1)NC(=O)OCc1ccccc1)C(N)=O`, the inhibitory constant (Ki) in data set [1] is 250 nM.
As to `CCCC[C@H](NC(=O)[C@H](CCC(N)=O)NC(=O)C[C@H](O)[C@H](Cc1ccccc1)NC(=O)OCc1ccccc1)C(N)=O`, the Ki in [1] stood at 170 nM.
In the case of `NC(=O)CC[C@H](NC(=O)C[C@H](O)[C@H](Cc1ccccc1)NC(=O)OCc1ccccc1)C(=O)N[C@@H](CCc1ccccc1)C(N)=O`, the inhibition constant (Ki) in [1] amounted to 64 nM.
Same read-out and setting: with `CSCC[C@H](NC(=O)[C@H](CCC(=O)O)NC(=O)C[C@H](O)[C@H](Cc1ccccc1)NC(=O)OCc1ccccc1)C(N)=O` the figure was 280 nM.
Consider `CCC[C@H](NC(=O)[C@H](CCC(=O)O)NC(=O)C[C@H](O)[C@H](Cc1ccccc1)NC(=O)OCc1ccccc1)C(N)=O`, for which the Ki in data set [1] was found to be 410 nM.
For `CC(C)[C@H](NC(=O)[C@H](CCC(=O)O)NC(=O)C[C@H](O)[C@H](Cc1ccccc1)NC(=O)OCc1ccccc1)C(N)=O`, in data set [1], the Ki amounted to 82 nM. The Activity entry in the data set with Cryptococcus neoformans [2] was “Dose-Dependent Effect”.
Consider `CC[C@H](C)[C@H](NC(=O)[C@H](CCC(N)=O)NC(=O)C[C@H](O)[C@H](Cc1ccccc1)NC(=O)OCc1ccccc1)C(N)=O`, for which the Ki in [1] is 240 nM.
As to `CC(C)[C@H](NC(=O)[C@H](Cc1ccccc1)C[C@H](O)[C@H](Cc1ccccc1)NC(=O)OC(C)(C)C)C(=O)N[C@@H](Cc1ccccc1)C(=O)N1CCOCC1`, the Ki in data set [1] turned out to be 13 nM.
On to `CCCC[C@H](NC(=O)[C@H](CCC(=O)O)NC(=O)C[C@H](O)[C@H](Cc1ccccc1)NC(=O)OCc1ccccc1)C(N)=O`, for which the Ki in data set [1] is 180 nM. Further, the Activity entry with Cryptococcus neoformans [2] is “Dose-Dependent Effect”.
In the case of `NC(=O)CC[C@H](NC(=O)C[C@H](O)[C@H](Cc1ccccc1)NC(=O)OCc1ccccc1)C(=O)N[C@H](C(N)=O)c1ccccc1`, the Ki in [1] is 360 nM.
As to `CCOP(=O)(COc1ccc(C[C@H](NC(=O)O[C@H]2CO[C@H]3OCC[C@H]32)[C@H](O)CN(CC(C)C)S(=O)(=O)c2ccc(OC)cc2)cc1)OCC`, the Ki in data set [1] is 170 nM.
As for `NC(=O)[C@@H](NC(=O)[C@H](CCC(=O)O)NC(=O)C[C@H](O)[C@H](Cc1ccccc1)NC(=O)OCc1ccccc1)c1ccccc1`, the Ki in data set [1] worked out at 210 nM.
In the case of `CC[C@H](NC(=O)[C@H](CCC(=O)O)NC(=O)C[C@H](O)[C@H](Cc1ccccc1)NC(=O)OCc1ccccc1)C(N)=O`, the inhibition constant (Ki) in [1] turned out to be 760 nM.
For the compound `NC(=O)[C@H](CCc1ccccc1)NC(=O)[C@H](CCC(=O)O)NC(=O)C[C@H](O)[C@H](Cc1ccccc1)NC(=O)OCc1ccccc1`, the Ki at Cathepsin D was 620 nM; in data set [3], 1600 nM; in data set [1], 12 nM; at Renin, 19000 nM; in data set [4], 0.032 nM; on Cathepsin E, 440 nM. Further, the CC50 in the data set on CCRF-CEM, in the data set with MCF7, in the data set on HeLa, with HepG2 and with HL-60 was above 80000 nM in each case. Moreover, the Activity result in the data set on Cryptococcus neoformans [2] was “Dose-Dependent Effect”. Further, the outcome in the data set with Cryptococcus neoformans [5] and with Cryptococcus neoformans [6] was inactive.
For the compound `NC(=O)[C@H](CC1CCCCC1)NC(=O)[C@H](CCC(=O)O)NC(=O)C[C@H](O)[C@H](Cc1ccccc1)NC(=O)OCc1ccccc1`, the Ki in data set [1] was determined as 160 nM.
On the same count and under the same terms, with `CC[C@H](C)[C@H](NC(=O)[C@H](CCC(=O)O)NC(=O)C[C@H](O)[C@H](Cc1ccccc1)NC(=O)OCc1ccccc1)C(N)=O` the figure was 410 nM; with `CSCC[C@H](NC(=O)[C@H](CCC(N)=O)NC(=O)C[C@H](O)[C@H](Cc1ccccc1)NC(=O)OCc1ccccc1)C(N)=O`, 290 nM.
The same measure, in the same setting: with `CC(C)CN(C[C@@H](O)[C@H](Cc1ccccc1)NC(=O)O[C@H]1CCOC1)S(=O)(=O)c1ccc(N)cc1` the figure was 750 nM; with `CCC[C@H](NC(=O)[C@H](CCC(N)=O)NC(=O)C[C@H](O)[C@H](Cc1ccccc1)NC(=O)OCc1ccccc1)C(N)=O`, 470 nM.
Turning to `NC(=O)CC[C@H](NC(=O)C[C@H](O)[C@H](Cc1ccccc1)NC(=O)OCc1ccccc1)C(=O)N[C@@H](Cc1ccccc1)C(N)=O`, the Ki in data set [1] was found to be 320 nM.

(Values after ChEMBL document CHEMBL5036316, “Re-emerging Aspartic Protease Targets: Examining Cryptococcus neoformans Major Aspartyl Peptidase 1 as a Target for Antifungal Drug Discovery” (J Med Chem, 2021).)
